A selection: hits, their analogues and other compounds. The true share with any hit is near 1.5%.
APJ antagonist: APJ receptor antagonism. P35414. AID 2521. CHO-K1 APJ beta-arrestin complementation, luminescence. inhibition, % at 20 µM. actives 0.32% (n = 330,000);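 active means inhibition above about 40% at 20 µM, limit read from the data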;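 further: cells challenged with 10 nM apelin-13 agonist together with compound; plate controls were apelin-13 plus DMSO wells for no effect and DMSO wells lacking apelin-13 for full effect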
CXCR6 block: blocks human CXCR6 beta-arrestin recruitment. O00574. CHO-K1 PathHunter CXCR6 beta-arrestin, luminescence. inhibition, % at 20 µM. actives 0.36% (n = 360,000); in the data active means inhibition above about 34%, passing the limit was not always enough;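 further: antagonist mode with CXCL16 agonist at 10 nM final; 0% = 10 nM CXCL16 with DMSO and 100% = unstimulated wells without agonist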
EBI2 block: EBI2 (human) antagonism. EBI2 beta-arrestin recruitment, luminescence, 7a,25-OHC stimulated. AID 651636. actives 0.81% (n = 360,000). P32249. inhibition, % at 5 µM; in the data active means inhibition above about 38%;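 further: enzyme fragment complementation signal reports receptor beta-arrestin coupling in cells; 0% = agonist plus DMSO wells and 100% = wells without agonist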
Target sequence (P32249 whole entry, looked up, the tested form may be a part): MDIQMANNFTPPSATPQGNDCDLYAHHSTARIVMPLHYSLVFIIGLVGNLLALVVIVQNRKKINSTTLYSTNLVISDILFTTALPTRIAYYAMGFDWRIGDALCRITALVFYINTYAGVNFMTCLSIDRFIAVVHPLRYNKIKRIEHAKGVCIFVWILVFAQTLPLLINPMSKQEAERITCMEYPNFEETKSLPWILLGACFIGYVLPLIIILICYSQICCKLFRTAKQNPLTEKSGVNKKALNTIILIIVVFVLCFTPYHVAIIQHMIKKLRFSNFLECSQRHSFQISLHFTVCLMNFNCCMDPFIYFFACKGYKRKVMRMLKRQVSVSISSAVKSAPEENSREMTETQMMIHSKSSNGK
APJ ag: APJ receptor agonism. AID 2520. P35414. activation, % at 20 µM. actives 0.11% (n = 330,000). CHO-K1 APJ PathHunter beta-arrestin, luminescence; 0% DMSO wells, 100% apelin;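 active means activation more than six SD over the plate average, tested at 20 µM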;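 further: 0% = DMSO alone and 100% = apelin-13 at 10 nM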
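Incubation: overnight seeding, 90 min compound at 25 °C, 1 h detection; test system: PathHunter CHO-K1 APJ (AGTRL-1) beta-arrestin reporter cells; amount: 1000 cells/well; doses: one dose, 20 µM compound, 1% DMSO; measured by: beta-gal luminescence; measure: agonist-driven arrestin binding to APJ; benchmarks: negative DMSO alone, positive Apelin-13 at 10 nM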
CCR6 antag: blocks CCL20-driven beta-arrestin recruitment at human CCR6. inhibition, % at 20 µM. AID 493098. actives 0.49% (n = 340,000). CHO-K1 CCR6 PathHunter beta-arrestin, luminescence, CCL20-stimulated. P51684;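 active means compounds whose inhibition of the agonist-driven luminescence signal at 20 µM reaches about 50%, limit read from the data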;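 further: cells stimulated with CCL20 at 14 nM final; plate controls were DMSO with CCL20 for no effect and DMSO without agonist for full effect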
CXCR6 confirm: confirmation of human CXCR6 receptor antagonists. shares compounds with CXCR6 block. CHO-K1 CXCR6 PathHunter beta-arrestin, luminescence. inhibition, % at 20 µM. actives 65% (n = 700). AID 602409;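 active means mean inhibition over four retests above 40%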;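 further: receptor stimulated with 10 nM CXCL16 agonist; beta-galactosidase fragment complementation upon beta-arrestin recruitment to receptor; plate controls were CXCL16 plus DMSO for no effect and DMSO without CXCL16 for full effect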
* marks the source's active call; other numbers are inactive results; x = not tested or not shown.

SMILES	APJ antagonist	CXCR6 block	EBI2 block	APJ ag	CCR6 antag	CXCR6 confirm
O=C(Cc1ccc(NC(=O)C2CCCN(C(=O)C3CCCCC3)C2)cc1)Nc1cccc(C(=O)N2CCCC2)c1 (configuration not stated)	x	91*	-2	x	1	19
O=C(Cc1ccccc1)N1CCC(c2nc3ccccc3[nH]2)CC1	-11	40*	7	-2	0	6
O=C(Cn1cnc2c(NC(=O)OCc3ccccc3)ncnc21)NCc1ccccn1	-8	1	-2	-2	-3	x
C[C@@H]1Cc2[nH][nH]c(=O)c2[C@H](c2ccc(Cl)cc2)O1	x	0	-8	x	x	x
CNC(=O)COc1ccc(Cl)c2cccnc12	9	-5	-10	-1	-5	x
COCCCn1c(N)c(-c2nc3ccccc3n2C)c2nc3ccccc3nc21	5	43*	5	-8	x	65*
COc1ccc(C)cc1S(=O)(=O)N1CCCC(N2CCOCC2)C1 (configuration not stated)	2	-4	2	-2	-1	x
Cc1ccc(Oc2ccccc2NC(=O)CN2C(=O)NC3(CCCC3)C2=O)cc1	-1	43*	-5	1	-7	10
Cc1onc(-c2c(Cl)cccc2Cl)c1C(=O)c1c[nH]c(C(=O)NCCCN2CCOCC2)c1	9	2	-5	0	4	x
O=C1OCCN1C(=O)[C@H]1[C@H](c2ccc(Cl)cc2)C(c2ccc(F)cc2)=NN1c1ccc(Br)cc1	x	38*	14	x	13	-7
CCC(=O)c1ccc(OCC(=O)OCC(=O)NCCCc2ccccc2)cc1	12	0	-4	-3	-8	x
CCc1nc2c(OCCC3CCCCC3)cccn2c1N(C)C(=O)c1cccs1	x	47*	29	x	x	39
Cc1cc(C)cc(N2C(=O)c3nccnc3C2=O)c1	-3	-5	-29	0	6	x
Cc1ccc(C(=O)C2Oc3ccccc3C3CC(c4ccc(C)cc4)=NN23)cc1 (configuration not stated)	5	2	17	4	12	x
CCc1cccc2c(C(=O)C(F)(F)F)cn(CC(=O)NCC3CCCO3)c12 (configuration not stated)	6	46*	-10	-5	13	2
CC(c1ccco1)N(C(=O)c1cccc(Br)c1)c1ccccn1 (configuration not stated)	20	4	3	0	21	x
O=C(Nc1ccc(OCc2ccccc2)cc1)Nc1nnc([C@H]2C[C@H](O)[C@@H](CO)O2)s1	x	1	-12	x	x	x
C=CCOc1ccc(C=NNc2ccc(S(=O)(=O)Nc3ccccc3C(=O)O)cc2[N+](=O)[O-])cc1OC	11	50*	0	-2	x	44*
CCCCOc1ccc(C(=O)NNC(=S)NC(=O)CC)cc1	x	57*	6	x	68*	67*
CC(C)CNC(=O)C1(C)CCCCCN1Cc1ccccc1-c1ccccc1 (configuration not stated)	x	37*	10	x	x	8
Cc1ccc(C)c(-n2ccnc2SCC(=O)Nc2cccc(S(=O)(=O)NC3=NCCC3)c2)c1	8	2	1	-2	8	x
CCN(Cc1ccccc1)c1ccccc1	x	-1	0	x	18	x
COc1ccc(/C=C/c2ccc3cccc(O)c3n2)c(OC)c1OC	31	38*	15	-7	61*	44*
O=C(NCCCN1CCOCC1)c1[nH]c(C(F)(F)F)nc1-c1ccccc1	x	-2	-6	x	x	x
CN(C)/C=C/c1oc2ccc(O)cc2c1[N+](=O)[O-]	49*	42*	3	-7	61*	66*
SMILES	APJ antagonist	CXCR6 block	EBI2 block	APJ ag	CCR6 antag	CXCR6 confirm
Cc1ccc(C(=O)O)cc1NCc1ccncc1	-17	-4	-14	-5	2	x
CCN(CC(=O)Nc1c(F)cccc1F)C(=O)c1ccc(N2CCCC2=O)cc1	8	-7	-4	-1	1	x
C=CCn1c(-c2ccccc2OC)n[nH]c1=S	5	0	-12	-3	5	x
COc1ccc(-c2cc(=O)n(-c3ccc([N+](=O)[O-])cc3)[nH]2)cc1	29	41*	1	-5	38	14
COc1ccc(Cc2c(-c3ccc(C#N)cc3)nc3c4ccccc4ccn23)c(C)c1	x	1	32	x	x	x
O=C(NC(=S)Nc1ccc([N+](=O)[O-])cc1)c1ccco1	x	42*	9	x	x	40
C=CCOc1ccnc(-c2ccccc2)n1	x	3	-12	x	-6	x

Screens (PubChem)
